Data taken from ChEMBL document CHEMBL1155659, “Chemistry of sponges. 19. Novel bioactive metabolites from Hamigera tarangaensis” (J Nat Prod, 2000).
The source made the active and inactive calls. The calls are words filed in the database; no cut-off is given here.

Experiments:
[1] = system: P388; assay: Cytotoxicity against mouse P388 cells; format: functional, cell-based
[2] = system: Escherichia coli; assay: Antibacterial activity against Escherichia coli; format: functional, organism-based
[3] = system: Candida albicans; assay: Antifungal activity against Candida albicans; format: functional, organism-based
[4] = system: Bacillus subtilis; assay: Antibacterial activity against Bacillus subtilis at 96 ug; format: functional; conditions: read-out: IZ
[5] = system: Bacillus subtilis; assay: Antibacterial activity against Bacillus subtilis at 150 ug; format: functional; conditions: read-out: IZ
[6] = system: Bacillus subtilis; assay: Antibacterial activity against Bacillus subtilis at 156 ug; format: functional; conditions: read-out: IZ
[7] = system: Trichophyton mentagrophytes; assay: Antifungal activity against Trichophyton mentagrophytes; format: functional, organism-based
[8] = system: Herpesviridae sp.; assay: Antiviral activity against Herpesvirus; format: functional
In short: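 Disk-based antiviral test, sample loaded at 132 μg per disk onto herpes-virus-infected cell wells; read-out is percent virus inhibition, with cytotoxicity scored across the whole well.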

[9] = system: Enterovirus C; assay: Antiviral activity against Poliovirus; format: functional
In short: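 Disk assay at 132 μg per disk, scored as percent virus inhibition, with cytotoxicity assessed across the whole well.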

[10] = system: Bacillus subtilis; assay: Antibacterial activity against Bacillus subtilis; format: functional, organism-based

Row | SMILES | IC50 [1] [µM] | Activity [2] | Activity [3] | zone of inhibition at 96 µg/disc [4] [mm] | zone of inhibition at 150 µg/disc [5] [mm] | zone of inhibition at 156 µg/disc [6] [mm] | Activity [7] | Activity [8] | Activity [9] | Activity [10] | inhibition (INH) [8] [%] | inhibition (INH) [9] [%]
1 | Cc1cc([C@H]2[C@@H](C(C)C)CC[C@@]2(C)CC(=O)O)c2c(c1Br)O[C@H](C)NC2=O | 74.2 | inactive | inactive | 3 | 3 | 3 | inactive | inactive | inactive | – | – | –
2 | COC(=O)[C@]1(O)C(=O)c2c(O)cc(C)cc2[C@H]2[C@@H](C(C)C)CC[C@]21C | – | inactive | inactive | – | – | – | inactive | inactive | inactive | – | – | –
3 | COC(=O)[C@]1(O)C(=O)c2c(cc(C)c(Br)c2O)[C@H]2[C@@H](C(C)C)CC[C@]21C | – | inactive | inactive | – | – | – | inactive | inactive | inactive | inactive | – | –
4 | Cc1c(Br)c(O)c2c(c1Br)[C@H]1[C@@H](C(C)C)CC[C@@]1(C)C(=O)C2=O [4-BROMOHAMIGERAN B] | 13.9 | inactive | inactive | – | – | – | inactive | inactive | inactive | – | – | –
5 | Cc1cc2c(c(O)c1Br)C(=O)C(=O)[C@]1(C)CC[C@H](C(C)C)[C@H]21 [HAMIGERAN B] | – | inactive | inactive | – | – | – | – | – | – | – | 100 | 100
6 | CC(=O)O[C@H]1C(=O)C(=O)c2c(cc(C)c(Br)c2O)[C@H]2[C@@H](C(C)C)CC[C@@]12C [HAMIGERAN C] | 16 | inactive | inactive | 3 | 3 | 3 | – | inactive | inactive | – | – | –
7 | Cc1cc2c3c(c1Br)O[C@H](C)N=C3C(=O)C[C@]1(C)CC[C@H](C(C)C)[C@H]21 [HAMIGERAN D] | 8 | inactive | inactive | 3 | 3 | 3 | – | inactive | inactive | – | – | –
8 | CCOC(=O)c1c([C@H]2[C@@H](C(C)C)CC[C@@]2(C)C(=O)OCC)cc(C)c(Br)c1OCC [TRYETHYLHAMIGERAN E] | 54.2 | inactive | inactive | – | – | – | inactive | inactive | inactive | inactive | – | –
